Measurements taken from ChEMBL document CHEMBL1132144, “Synthesis of 9-O-substituted derivatives of 9-hydroxy-5, 6-dimethyl-6H-pyrido[4,3-b]carbazole-1-carboxylic acid (2-(dimethylamino)ethyl)amide and their 10- and 11-methyl analogues with improved antitumor activity” (J Med Chem, 1999).
Where “and” joins values, the source holds several entries; their conditions need not be identical. Equal entries are not always repeated.

How the values were obtained:
[1] = tested on: Mus musculus; test: Long-term survivors among 13 mice infected with P388 leukemia, scored on day 60 at 80 mg/kg dose on day 1; format: functional
Outline: (§1)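 B6D2F1 mice in groups of 6–7 were inoculated ip on day 0 with 10^6 P388 cells. Dihydrochloride salts were dissolved in water and given iv on day 1 or on days 1, 5 and 9. Doses ranged from a low nontoxic dose to a toxic one. Long-term survivors were counted at day 60.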

[2] = tested on: Mus musculus; test: Long-term survivors among 13 mice infected with B16 melanoma, scored on day 90 at 10 mg/kg dose on days 1-9
[3] = tested on: Mus musculus; test: Percent median survival time of mice injected with P388 leukemia, at a subcutaneous compound dose of 40 mg/kg; format: functional
[4] = tested on: B16; test: Inhibition of murine B16 melanoma cell proliferation measured by the MTT assay; format: functional, cell-based; conditions: Mus musculus
Outline: (§2)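 Murine L1210 leukemia and B16 melanoma cells were grown in RPMI 1640 with 10% fetal calf serum, 2 mM L-glutamine, penicillin/streptomycin and 10 mM HEPES (pH 7.4). Cells were exposed to nine serial drug dilutions in triplicate for about four doubling times (L1210 48 h, B16 96 h), then read by microculture tetrazolium (MTT) assay. IC50 is the concentration halving optical density versus untreated controls, averaged over ≥2 independent experiments.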

[5] = tested on: Mus musculus; test: Percent median survival time of mice injected with B16 melanoma, at a intraperitoneal compound dose of 10 mg/kg
[6] = tested on: L1210; test: Inhibition of murine L1210 leukemia cell proliferation measured by the MTT assay; format: functional, cell-based; conditions: Mus musculus; outline: as §2
[7] = tested on: Mus musculus; test: Long-term survivors among 21 mice infected with B16 melanoma, scored on day 90 at 10 mg/kg dose on days 1-9
[8] = tested on: Mus musculus; test: Percent median survival time of mice injected with P388 leukemia, at a intravenous compound dose of 80 mg/kg
[9] = tested on: Mus musculus; test: Percent median survival time of mice injected with P388 leukemia, at a subcutaneous compound dose of 160-320 mg/kg; format: functional
[10] = tested on: Mus musculus; test: Long-term survivors among 21 mice infected with P388 leukemia, scored on day 60 at 160-320 mg/kg dose on day 1; format: functional; outline: as §1
[11] = tested on: Mus musculus; test: Percent median survival time of mice injected with B16 melanoma, at a intraperitoneal compound dose of 0.5 mg/kg
[12] = tested on: Mus musculus; test: Percent median survival time of mice injected with P388 leukemia, at a subcutaneous compound dose of 20 mg/kg; format: functional
[13] = tested on: Mus musculus; test: Long-term survivors among 6 mice infected with P388 leukemia, scored on day 60 at 20 mg/kg dose; format: functional; outline: as §1
[14] = tested on: Mus musculus; test: Percent median survival time of mice injected with P388 leukemia, at a intravenous compound dose of 7.5 mg/kg
[15] = tested on: Mus musculus; test: Long-term survivors among 7 mice infected with B16 melanoma, scored on day 90 at 20 mg/kg dose
[16] = tested on: Mus musculus; test: Long-term survivors among 6 mice infected with P388 leukemia, scored on day 60 at 7.5 mg/kg dose; format: functional; outline: as §1
[17] = tested on: Mus musculus; test: Long-term survivors among 14 mice infected with B16 melanoma, scored on day 90 at 5 mg/kg dose; format: functional
Outline: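 B6D2F1 mice were inoculated ip on day 0 with B16 tumor brei (1 g tumor in 10 mL 0.9% NaCl). Compounds were given ip daily on days 1–9. Long-term survivors were scored at day 90.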

[18] = tested on: Mus musculus; test: Long-term survivors among 12 mice infected with P388 leukemia, scored on day 60 at 80 mg/kg dose on day 1; format: functional; outline: as §1
[19] = tested on: Mus musculus; test: Percent median survival time of mice injected with P388 leukemia, at a intravenous compound dose of 80 mg/kg on day1
[20] = tested on: Mus musculus; test: Percent median survival time of mice injected with B16 melanoma, at a intraperitoneal compound dose of 5 mg/kg
[21] = tested on: Mus musculus; test: Long-term survivors among 12 mice infected with P388 leukemia, scored on day 60 at 80 mg/kg dose on day 1, 5, 9; format: functional; outline: as §1
[22] = tested on: Mus musculus; test: Percent median survival time of mice injected with P388 leukemia, at a intravenous compound dose of 80 mg/kg on day1,5,9
[23] = tested on: Mus musculus; test: Long-term survivors among 6 mice infected with P388 leukemia, scored on day 60 at 10 mg/kg dose; format: functional; outline: as §1
[24] = tested on: Mus musculus; test: Percent median survival time of mice injected with B16 melanoma, at a intraperitoneal compound dose of 20 mg/kg
[25] = tested on: Mus musculus; test: Percent median survival time of mice intraperitoneally injected with P388 leukemia was determined from tested at 10 mg/kg at day1 dose to that of control; format: functional
Outline: (§3)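 P388 leukemia in B6D2F1 mice (groups of 6–7), 10^6 cells inoculated ip on day 0. Dihydrochloride salts were dissolved in water and given iv on day 1 or on days 1, 5, 9. Three doses were tested, then five if active. %T/C = median survival treated/control × 100, reported at the optimal dose (no toxic death, weight loss <20%), from one or two representative experiments.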

[26] = tested on: Mus musculus; test: Long-term survivors among 6 mice infected with P388 leukemia, scored on day 60 at 5 mg/kg dose; format: functional; outline: as §1
[27] = tested on: Mus musculus; test: Percent median survival time of mice intraperitoneally injected with P388 leukemia was determined from tested at 5 mg/kg at day1,5,9 dose to that of control; format: functional; conditions: route intraperitoneal; outline: as §3
[28] = tested on: Mus musculus; test: Percent median survival time of mice intraperitoneally injected with P388 leukemia was determined from tested at 20 mg/kg at day1 dose to that of control; format: functional; conditions: route intraperitoneal; outline: as §3
[29] = tested on: Mus musculus; test: Percent median survival time of mice intraperitoneally injected with P388 leukemia was determined from tested at 20 mg/kg at day1,5,9 dose to that of control; format: functional; conditions: route intravenous; outline: as §3
[30] = tested on: Mus musculus; test: Long-term survivors among 6 mice infected with P388 leukemia, scored on day 60 at 20 mg/kg dose on day 1, 5, 9; format: functional; outline: as §1
[31] = tested on: Mus musculus; test: Long-term survivors among 6 mice infected with P388 leukemia, scored on day 60 at 20 mg/kg dose on day 1; format: functional; outline: as §1
[32] = tested on: Mus musculus; test: Long-term survivors among 7 mice infected with P388 leukemia, scored on day 90 at 5 mg/kg dose; format: functional
[33] = tested on: Mus musculus; test: Long-term survivors among 6 mice infected with P388 leukemia, scored on day 60 at 5 mg/kg dose on day 1; format: functional; outline: as §1
[34] = tested on: Mus musculus; test: Percent median survival time of mice injected with P388 leukemia, at a subcutaneous compound dose of 5 mg/kg on day 1, 5, 9; format: functional
[35] = tested on: Mus musculus; test: Percent median survival time of mice injected with P388 leukemia, at a subcutaneous compound dose of 5 mg/kg on day 1; format: functional
[36] = tested on: Mus musculus; test: Long-term survivors among 6 mice infected with B16 melanoma, scored on day 90 at 102 mg/kg dose on day 1; format: functional

Cc1c2ccnc(C(=O)NCCN(C)C)c2cc2c3cc(OC(=O)c4cccnc4)ccc3n(C)c12
LTS [1]: 0 | LTS [2]: 0 | T/C [3]: 199% and 283% | IC50 [4]: 2.3 nM | T/C [5]: 190% | IC50 [6]: 74.5 nM

Cc1c2ccnc(C(=O)NCCN(C)C)c2cc2c3cc(OC(=O)CCCC(=O)O)ccc3n(C)c12
LTS [7]: 2 | T/C [8]: >582% | IC50 [4]: 14.8 nM | T/C [9]: >590% | T/C [5]: 196% | LTS [10]: 4 | IC50 [6]: 19.7 nM

Cc1c2cc[n+](C)cc2c(C)c2c1[nH]c1ccc(O)cc12 [ELLIPTINIUM]
T/C [11]: 133% | T/C [12]: 138% | LTS [13]: 0 | IC50 [4]: 106 nM | T/C [14]: 112% | LTS [15]: 0 | IC50 [6]: 54.6 nM | LTS [16]: 0

Cc1c2ccnc(C(=O)NCCN(C)C)c2cc2c3cc(O)ccc3n(C)c12
LTS [17]: 0 | LTS [18]: 0 | T/C [19]: 227% | T/C [20]: 174% | LTS [21]: 7 | T/C [22]: >541% | IC50 [4]: 5.4 nM | IC50 [6]: 13.1 nM

Cc1c2ccnc(C(=O)NCCN(C)C)c2cc2c3cc(OC(=O)N(C)c4ccccc4)ccc3n(C)c12
LTS [23]: 0 | T/C [24]: 101% | T/C [25]: 100% | LTS [26]: 0 | IC50 [4]: 1370 nM | IC50 [6]: 1170 nM | T/C [27]: 106%

Cc1c2ccnc(C(=O)NCCN(C)C)c2cc2c3cc(OCC4C[C@@H]4c4ccccc4)ccc3n(C)c12 (stereo partly specified)
T/C [28]: 102% | T/C [29]: 99% | LTS [30]: 0 | T/C [20]: 94% | LTS [31]: 0 | IC50 [4]: 279 nM | LTS [32]: 0 | IC50 [6]: 374 nM

Cc1c2ccnc(C(=O)NCCN(C)C)c2cc2c3cc(OC(=O)N4CCN(C(c5ccccc5)c5ccccc5)CC4)ccc3n(C)c12
LTS [33]: 0 | T/C [24]: 102% | T/C [34]: 94% | T/C [35]: 102% | IC50 [4]: 590 nM | LTS [36]: 0 | IC50 [6]: 164 nM
